A short description of assay [1]: Inhibition of L-type calcium channel subunits alpha1C, beta1b, and alpha2-delta subunits expressed in Human embryonic kidney tsa-201 cells. Format: cell-based. Summed up:
(§1)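 Whole-cell patch clamp on GFP-positive tsa-201 cells transiently co-transfected (calcium phosphate) with α1C, β1b, α2-δ and GFP, then held at 28 °C for 2–4 days. Bath contained 5 mM BaCl2 as the charge carrier (pH 7.2), and pipettes held CsMS/EGTA. Currents were elicited from −80 mV to test potentials. Compound was diluted from a 10 mM DMSO stock and microperfused, and dose–response curves were fitted individually.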

Assay [2] can be described thus: Maximum inhibition of L-type calcium channel expressed in HEK tsa-201 cells from Patch Clamp analysis. Format: functional, HEK293. The procedure, abridged:
as §1
In general terms: The patch-clamp technique gives a direct electrical read-out from membranes.

The species named for another assay is Homo sapiens. Put plainly: Percent recovery of Human embryonic kidney tsa-201 cells. Format: functional.

Turning to `CCOC(=O)C1=C(C)N=C(C)/C(=C(/O)OCC)C1c1c(-c2ccccc2Cl)noc1C` (stereo not given), the IC50 in assay [1] is 9.68 µM. Moreover, in assay [2], the Max inhibition stood at 70. For the same compound, in the assay listed under Homo sapiens, the Recovery was determined as 65%.
For the compound `COC(=O)C1=C(C)N=C(C)/C(=C(/O)OC)C1c1c(-c2ccc(Cl)cc2)noc1C` (stereo not given), the IC50 in assay [1] was found to be 1.74 µM. The Max inhibition in assay [2] is on record as 85. Moreover, the Recovery in the assay filed under Homo sapiens was 64%.
As to `CCOC(=O)C1=C(C)N=C(C)/C(=C(/O)OCC)C1c1c(-c2ccccc2OC)noc1C` (stereo not given), the Max inhibition in assay [2] came out at 55. The Recovery in the assay listed under Homo sapiens was found to be 69%.
Regarding `CCOC(=O)C1=C(C)N=C(C)/C(=C(/O)OCC)C1c1c(-c2cccc(Cl)c2)noc1C` (stereo not given), in assay [1], the IC50 came to 1.98 µM. In addition, in assay [2], the Max inhibition was 100. For the same compound, the Recovery in the assay listed under Homo sapiens came out at 65%.
The corresponding values for `CCOC(=O)C1=C(C)N=C(C)/C(=C(/O)OCC)C1c1c(C)noc1CCc1cccc(OC)c1` (stereo not given) are 1.59 µM, 100 and 49%.
The corresponding values for `CCOC(=O)C1=C(C)N=C(C)/C(=C(/O)OCC)C1c1c(C)noc1C` (stereo not given) are 8.1 µM, 100 and 87%.
The corresponding values for `COC(=O)C1=C(C)N=C(C)/C(=C(/O)OC)C1c1c(-c2ccc(F)cc2)noc1C` (stereo not given) are 2.71 µM, 93 and 66%.
On to `CCOC(=O)C1=C(C)N=C(C)/C(=C(/O)OCC)C1c1c(C)noc1CCc1cccc(Br)c1` (stereo not given), for which the concentration for half-maximal inhibition (IC50) in assay [1] is 0.13 µM. The Max inhibition in assay [2] was 100. This compound also gave a Recovery in the assay filed under Homo sapiens of 48%.
In the case of `CCOC(=O)C1=C(C)N=C(C)/C(=C(/O)OCC)C1c1c(C)noc1CCc1ccc2ccccc2c1` (stereo not given), in assay [1], the IC50 is 1.18 µM. Further, the Max inhibition in assay [2] is listed as 100. For the same compound, in the assay listed under Homo sapiens, the Recovery amounted to 41%.
The like results for `CCOC(=O)C1=C(C)N=C(C)/C(=C(/O)OCC)C1c1c(C)noc1CCc1ccccc1` (stereo not given) were, in that order, 1.79 µM, 100 and 46%.
Turning to `CCOC(=O)C1=C(C)N=C(C)/C(=C(/O)OCC)C1c1c(-c2ccc(Cl)cc2)noc1C` (stereo not given), the Max inhibition in assay [2] was determined as 100. In the assay filed under Homo sapiens, this compound had a Recovery of 77%.
`CCOC(=O)C1=C(C)N=C(C)/C(=C(/O)OCC)C1c1c(C)noc1CCc1cccc2ccccc12` (stereo not given): in assay [1], the IC50 was found to be 0.47 µM. The Max inhibition in assay [2] turned out to be 76. Further, in the assay filed under Homo sapiens, the Recovery is 43%.
`CCOC(=O)C1=C(C)N=C(C)/C(=C(/O)OCC)C1c1c(-c2cc(Cl)ccc2OC)noc1C` (stereo not given): in assay [1], the IC50 was determined as 6.86 µM. The Max inhibition in assay [2] was determined as 33. In addition, the Recovery in the assay listed under Homo sapiens turned out to be 82%.
Consider `COC(=O)C1=C(C)N=C(C)/C(=C(/O)OC)C1c1c(-c2ccc(Br)cc2)noc1C` (stereo not given), for which, in assay [1], the IC50 stood at 0.58 µM. Besides, in assay [2], the Max inhibition is listed as 88. The same compound gave a Recovery in the assay filed under Homo sapiens of 60%.

A word on the IC50: it is the concentration that gives 50% inhibition.

The values above are taken from ChEMBL document CHEMBL1145024, “Unique structure-activity relationship for 4-isoxazolyl-1,4-dihydropyridines” (J Med Chem, 2003).
